Columns and labels:
[1] = target: Glutamate receptor ionotropic, NMDA 2C (Rattus norvegicus, UniProt Q00961); assay: Concentration required to inhibit of N-methyl-D-aspartic acid (NMDA) receptor produced by oocytes; assay type: functional, cell-based, Oocyte
Method in brief: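 Xenopus oocytes were injected with whole-brain mRNA from 10-day-old Wistar rats, extracted by the guanidine/CsCl method. They were two-electrode voltage-clamped with electrodes filled with 3 M KCl. Currents were evoked by 30 µM NMDA plus 10 µM Gly in the presence of test compound at different concentrations. The read-out was block of the NMDA response, given as IC50 or percent inhibition.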

[2] = target: Sodium-dependent serotonin transporter (Rattus norvegicus, UniProt P31652); assay: Inhibition of [3H]-paroxetine binding on serotonin transporter of rat cerebral cortical synaptic membrane
Method in brief: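 Rat cerebral cortical synaptic membranes incubated with test agent at various concentrations, [³H]paroxetine 2 nM, in 50 mM Tris-HCl pH 7.4 with 120 mM NaCl and 5 mM KCl, 20 °C for 45 min. Stopped by rapid filtration on polyethylenimine-presoaked glass-fiber filters, washed with cold Tris-HCl. Bound radioactivity counted. Result given as Ki.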

Glutamate NMDA receptor = assay: Inhibition of [3H]-MK-801 binding to NMDA receptor from rat cerebral cortical synaptic membrane
Rattus norvegicus = organism: Rattus norvegicus; assay: Ratio of 5 HT inhibition to NMDA receptor binding
[3] = target: Glutamate receptor ionotropic, NMDA 2C (Rattus norvegicus) (UniProt Q00961); assay: (§1) Percentage inhibition of N-methyl-D-aspartic acid (NMDA) receptor produced by oocytes; assay type: functional, cell-based; details: Xenopus laevis; Oocyte; concentration not given here
Method in brief: (§2)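 Xenopus oocytes injected with whole-brain mRNA from 10-day-old Wistar rats (guanidine/CsCl extraction), then two-electrode voltage-clamped with 3 M KCl-filled electrodes. Currents evoked by 30 µM NMDA plus 10 µM Gly with test agent present at different concentrations. Block of the NMDA response recorded as percent inhibition or IC50.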

[4] = target: Glutamate receptor ionotropic, NMDA 2C (Rattus norvegicus) (UniProt Q00961); assay: as §1; assay type: cell-based; details: Xenopus laevis; Oocyte; concentration not given here; method in brief: as §2

Glutamate receptor ionotropic, NMDA 2C, sequence (Q00961 whole entry): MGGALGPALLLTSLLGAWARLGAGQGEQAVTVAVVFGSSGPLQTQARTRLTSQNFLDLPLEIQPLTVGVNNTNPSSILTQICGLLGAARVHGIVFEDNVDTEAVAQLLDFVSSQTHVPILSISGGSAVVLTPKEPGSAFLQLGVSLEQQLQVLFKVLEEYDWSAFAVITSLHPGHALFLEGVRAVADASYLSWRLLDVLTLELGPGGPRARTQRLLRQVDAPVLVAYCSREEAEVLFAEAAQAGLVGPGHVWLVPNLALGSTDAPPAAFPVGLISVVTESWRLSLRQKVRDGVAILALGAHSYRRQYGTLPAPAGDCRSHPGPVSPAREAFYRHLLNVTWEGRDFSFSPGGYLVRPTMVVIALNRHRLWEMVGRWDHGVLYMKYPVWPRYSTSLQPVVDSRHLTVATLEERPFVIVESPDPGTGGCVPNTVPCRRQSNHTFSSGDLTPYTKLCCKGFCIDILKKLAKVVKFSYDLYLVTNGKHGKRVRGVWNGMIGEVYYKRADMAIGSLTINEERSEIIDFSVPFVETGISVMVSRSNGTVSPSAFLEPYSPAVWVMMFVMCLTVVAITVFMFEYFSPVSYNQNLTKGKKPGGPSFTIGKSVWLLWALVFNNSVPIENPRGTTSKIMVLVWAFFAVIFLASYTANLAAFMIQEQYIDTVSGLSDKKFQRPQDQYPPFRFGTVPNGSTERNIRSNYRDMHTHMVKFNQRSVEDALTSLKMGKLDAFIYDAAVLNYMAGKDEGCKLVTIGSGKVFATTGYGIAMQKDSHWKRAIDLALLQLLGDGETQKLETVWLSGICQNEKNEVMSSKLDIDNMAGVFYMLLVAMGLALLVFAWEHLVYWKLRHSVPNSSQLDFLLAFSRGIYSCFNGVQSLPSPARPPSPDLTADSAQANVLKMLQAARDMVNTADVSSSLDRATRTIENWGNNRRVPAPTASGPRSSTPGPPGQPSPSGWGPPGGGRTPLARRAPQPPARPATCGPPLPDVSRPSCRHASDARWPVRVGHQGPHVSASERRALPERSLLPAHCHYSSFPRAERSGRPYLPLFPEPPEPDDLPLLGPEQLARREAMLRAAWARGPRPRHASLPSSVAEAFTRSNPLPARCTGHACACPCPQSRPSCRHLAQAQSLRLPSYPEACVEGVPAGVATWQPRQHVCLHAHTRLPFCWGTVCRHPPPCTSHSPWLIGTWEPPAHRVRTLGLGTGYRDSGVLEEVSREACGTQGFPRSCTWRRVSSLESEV
Sodium-dependent serotonin transporter, sequence (P31652 whole entry): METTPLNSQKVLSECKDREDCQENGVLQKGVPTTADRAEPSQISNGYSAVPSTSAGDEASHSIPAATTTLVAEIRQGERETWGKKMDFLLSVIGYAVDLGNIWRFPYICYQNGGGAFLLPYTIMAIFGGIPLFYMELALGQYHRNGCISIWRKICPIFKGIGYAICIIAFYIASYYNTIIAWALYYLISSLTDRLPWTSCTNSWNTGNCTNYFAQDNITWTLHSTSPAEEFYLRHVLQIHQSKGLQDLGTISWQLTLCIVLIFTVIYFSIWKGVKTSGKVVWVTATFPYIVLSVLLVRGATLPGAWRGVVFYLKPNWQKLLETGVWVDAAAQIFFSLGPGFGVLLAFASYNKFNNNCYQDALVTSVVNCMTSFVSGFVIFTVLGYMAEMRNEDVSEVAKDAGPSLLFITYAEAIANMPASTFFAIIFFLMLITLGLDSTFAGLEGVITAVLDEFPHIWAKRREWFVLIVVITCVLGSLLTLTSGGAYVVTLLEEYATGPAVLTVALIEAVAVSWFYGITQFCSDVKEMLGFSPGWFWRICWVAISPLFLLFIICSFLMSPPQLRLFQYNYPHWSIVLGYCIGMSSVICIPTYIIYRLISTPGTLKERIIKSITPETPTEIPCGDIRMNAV
Glutamate receptor ionotropic, NMDA 2C (Rattus norvegicus), sequence (Q00961 20-1237 limits assumed): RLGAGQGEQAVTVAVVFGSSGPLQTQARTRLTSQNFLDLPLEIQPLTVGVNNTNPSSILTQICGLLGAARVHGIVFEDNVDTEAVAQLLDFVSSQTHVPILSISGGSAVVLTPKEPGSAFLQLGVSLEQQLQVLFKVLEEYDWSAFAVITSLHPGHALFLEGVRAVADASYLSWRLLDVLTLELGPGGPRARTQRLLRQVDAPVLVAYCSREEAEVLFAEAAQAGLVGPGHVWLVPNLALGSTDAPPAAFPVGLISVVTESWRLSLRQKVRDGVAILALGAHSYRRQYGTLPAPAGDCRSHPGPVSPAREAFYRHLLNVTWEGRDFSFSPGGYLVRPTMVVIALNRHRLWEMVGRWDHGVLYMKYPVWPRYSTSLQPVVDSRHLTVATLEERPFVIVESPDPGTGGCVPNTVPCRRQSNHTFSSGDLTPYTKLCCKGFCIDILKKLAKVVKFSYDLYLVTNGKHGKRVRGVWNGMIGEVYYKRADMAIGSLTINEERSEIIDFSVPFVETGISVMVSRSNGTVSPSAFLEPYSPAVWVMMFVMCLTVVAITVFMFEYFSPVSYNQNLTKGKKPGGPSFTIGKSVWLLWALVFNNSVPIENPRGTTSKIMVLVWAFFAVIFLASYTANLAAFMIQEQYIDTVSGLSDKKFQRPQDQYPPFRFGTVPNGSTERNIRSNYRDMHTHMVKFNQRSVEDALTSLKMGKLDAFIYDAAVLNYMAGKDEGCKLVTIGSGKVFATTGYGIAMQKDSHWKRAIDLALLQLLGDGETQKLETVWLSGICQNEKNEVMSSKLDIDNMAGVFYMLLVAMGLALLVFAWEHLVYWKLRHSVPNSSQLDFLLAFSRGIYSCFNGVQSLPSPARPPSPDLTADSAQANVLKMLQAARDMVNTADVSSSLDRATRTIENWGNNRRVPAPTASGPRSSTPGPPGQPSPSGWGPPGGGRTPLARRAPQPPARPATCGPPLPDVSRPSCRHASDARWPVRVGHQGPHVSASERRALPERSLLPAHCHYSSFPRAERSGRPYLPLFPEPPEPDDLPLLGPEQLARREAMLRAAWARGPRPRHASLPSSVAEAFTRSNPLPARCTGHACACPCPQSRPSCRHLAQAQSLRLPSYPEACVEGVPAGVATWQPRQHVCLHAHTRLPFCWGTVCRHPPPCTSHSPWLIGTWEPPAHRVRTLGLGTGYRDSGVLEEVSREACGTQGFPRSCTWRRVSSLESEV

SMILES	Ki [2]	IC50 (Glutamate NMDA receptor)	further results
CCC(N)[C@H]1C[C@]1(C(=O)N(CC)CC)c1ccccc1 (stereo in doubt; form 1)	> 100 µM	–	IC50 [1]: 39000 nM
CCN(CC)C(=O)[C@@]1(c2ccccc2)C[C@H]1C(N)CC(C)C (some centres not stated)	> 100 µM	4200 nM	Selectivity index (Rattus norvegicus): > 24
CCN(CC)C(=O)[C@@]1(c2ccccc2)C[C@H]1CN [LEVOMILNACIPRAN]	0.0085 µM	–	inhibition [3]: 53%
C[C@]12N[C@H](Cc3ccccc31)c1ccccc12	–	–	inhibition [4]: 98%
C=CC(N)[C@@H]1C[C@@]1(C(=O)N(CC)CC)c1ccccc1 (some centres not stated)	0.023 µM	160 nM	Selectivity index (Rattus norvegicus): 0.14
CCC(N)[C@@H]1C[C@@]1(C(=O)N(CC)CC)c1ccccc1 (stereo in doubt; 3b)	> 100 µM	–	–
CCC(N)[C@H]1C[C@]1(C(=O)N(CC)CC)c1ccccc1 (stereo in doubt; form 2)	> 100 µM	–	–
CCN(CC)C(=O)[C@@]1(c2ccccc2)C[C@H]1C(C)N (stereo in doubt; 3a)	2.4 µM	6500 nM	–
CCCC(N)[C@@H]1C[C@@]1(C(=O)N(CC)CC)c1ccccc1 (some centres not stated)	37 µM	1000 nM	Selectivity index (Rattus norvegicus): 37
CCN(CC)C(=O)[C@@]1(c2ccccc2)C[C@H]1C(N)c1ccccc1 (some centres not stated)	> 100 µM	17000 nM	Selectivity index (Rattus norvegicus): > 5.9
CCN(CC)C(=O)[C@]1(c2ccccc2)C[C@@H]1C(C)N (stereo in doubt; form 2)	0.17 µM	19000 nM	–
CCN(CC)C(=O)[C@]1(c2ccccc2)C[C@@H]1C(C)N (stereo in doubt; form 1)	> 100 µM	–	–
CCN(CC)C(=O)[C@@]1(c2ccccc2)C[C@H]1C(C)N (stereo in doubt; 2a)	0.014 µM	350 nM	IC50 [1]: 2300 nM
CCC(N)[C@@H]1C[C@@]1(C(=O)N(CC)CC)c1ccccc1 (stereo in doubt; 2b)	24 µM	200 nM	IC50 [1]: 2200 nM
c1ccc(C2(N3CCCCC3)CCCCC2)cc1 [PHENCYCLIDINE]	–	9.8 nM	–
CNC1(c2ccccc2Cl)CCCCC1=O (configuration not stated) [KETAMINE]	–	610 nM	–

— ChEMBL document CHEMBL1129585, “Synthesis and biological activity of conformationally restricted analogs of milnacipran: (1S,2R)-1-phenyl-2-[(S)-1-aminopropyl]-N,N-diethylcyclopropanecarboxami de, an efficient noncompetitive N-methyl-D-aspartic acid receptor antagonist” (J Med Chem, 1996)
